In experiment [1] the target is T1, Vasopressin V2 receptor (Homo sapiens, UniProt P30518). The experiment in a line: Intrinsic activity at human vasopressin V2 receptor expressed in CHO cells assessed as cAMP accumulation by HTRF assay relative to arginine vasopressin. Format: functional, cell-based.
In experiment [2] the target is T1, Vasopressin V2 receptor. Briefly: Displacement of [3H]vasopressin from human vasopressin V2 receptor expressed in CHO cells by microplate scintillation counting. The format is cell-based.
Experiment [3] addresses T1, Vasopressin V2 receptor. The experiment in a line: Agonist activity at human vasopressin V2 receptor expressed in CHO cells assessed as cAMP accumulation by HTRF assay. Format: functional, cell-based. In a few lines:
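Cells kept in α-MEM with 10% FBS, penicillin/streptomycin and 0.1% amethopterin at 37 °C, 5% CO₂, grown to subconfluence, then serum-starved 24 h. Medium changed to α-MEM with 1 mmol/L IBMX and 0.1% BSA, compound added for 10 min at 37 °C. Lysis in PBS/0.2% Triton X-100, cAMP read by HTRF. Triplicate.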

In experiment [4] the target is Vasopressin V2 receptor (Rattus norvegicus, UniProt Q00788). The experiment in a line: Displacement of [3H]vasopressin from rat vasopressin V2 receptor expressed in CHO cells by microplate scintillation counting. Format: cell-based.
Vasopressin V2 receptor (Rattus norvegicus, UniProt Q00788), sequence (Q00788 whole entry): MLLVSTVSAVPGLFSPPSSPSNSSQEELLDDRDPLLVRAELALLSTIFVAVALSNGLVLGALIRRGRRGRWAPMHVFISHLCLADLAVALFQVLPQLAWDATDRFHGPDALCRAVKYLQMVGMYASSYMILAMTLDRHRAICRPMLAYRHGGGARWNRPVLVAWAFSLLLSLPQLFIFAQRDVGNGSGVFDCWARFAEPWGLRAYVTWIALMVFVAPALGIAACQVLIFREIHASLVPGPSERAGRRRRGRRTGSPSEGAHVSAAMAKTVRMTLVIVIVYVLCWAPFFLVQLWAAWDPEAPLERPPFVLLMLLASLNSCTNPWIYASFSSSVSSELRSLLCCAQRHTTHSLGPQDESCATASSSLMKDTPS

The source made the active and inactive calls. No cut-off for these calls is given here. Where only a bound is given, the exact number is not on record here.

T1 sequence (P30518 whole entry): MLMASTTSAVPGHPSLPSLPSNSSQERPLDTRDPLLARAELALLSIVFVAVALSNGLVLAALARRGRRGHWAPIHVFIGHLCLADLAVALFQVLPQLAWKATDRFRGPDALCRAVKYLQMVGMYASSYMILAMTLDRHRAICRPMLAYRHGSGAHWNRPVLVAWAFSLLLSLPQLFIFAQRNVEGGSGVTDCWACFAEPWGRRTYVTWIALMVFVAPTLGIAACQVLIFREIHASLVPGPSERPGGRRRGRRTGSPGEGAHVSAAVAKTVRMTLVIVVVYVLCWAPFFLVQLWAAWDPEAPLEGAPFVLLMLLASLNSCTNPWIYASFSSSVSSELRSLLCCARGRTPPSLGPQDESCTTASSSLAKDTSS

What is called Ki is a measure of affinity in units of concentration, obtained from inhibition or displacement. Low readings indicate higher affinity, high ones lower affinity. One may read the EC50 as the concentration needed to bring the measured effect to its halfway point. Take `CCc1ccn(-c2ccc(C(=O)N3CCC(F)(F)/C(=C\C(=O)NCc4ccccn4)c4ccccc43)c(Cl)c2)n1`: the Activity at Vasopressin V2 receptor [1] was 86.8%. Moreover, on Vasopressin V2 receptor [2], the Ki came to 21 nM. Besides, the EC50 at Vasopressin V2 receptor [3] was above 10000 nM.
On to `CN1CCN(c2ccc(C(=O)N3CCC(F)(F)/C(=C\C(=O)NCc4ccccn4)c4ccccc43)c(Cl)c2)CC1`, for which, at Vasopressin V2 receptor [1], the Activity stood at 35.5%. Further, on Vasopressin V2 receptor [2], affinity was put at a Ki of 170 nM. On Vasopressin V2 receptor [3], the EC50 was above 10000 nM.
For the molecule `O=C(/C=C1/c2ccccc2N(C(=O)c2ccc(NC(=O)c3ccccc3-c3ccccc3)cc2)CCC1(F)F)NCc1ccccn1`, on Vasopressin V2 receptor [3], the outcome was inactive. Moreover, the Ki on Vasopressin V2 receptor [4] amounted to 0.4 nM.
For the molecule `CC(C)c1ccn(-c2ccc(C(=O)N3CCC(F)(F)/C(=C\C(=O)NCc4ccccn4)c4ccccc43)c(Cl)c2)n1`, the Activity at Vasopressin V2 receptor [1] was 4.9%. For the same molecule, affinity on Vasopressin V2 receptor [2] was put at a Ki of 18 nM. The EC50 at Vasopressin V2 receptor [3] is above 10000 nM.
On Vasopressin V2 receptor [4], `Cc1ccn(-c2ccc(C(=O)N3CCC(F)(F)/C(=C\C(=O)NCc4ccccn4)c4ccccc43)c(Cl)c2)n1` had a Ki of 19 nM.

Source of the values: ChEMBL document CHEMBL1152251, “Preparation of (4,4-difluoro-1,2,3,4-tetrahydro-5H-1-benzazepin-5-ylidene)acetamide derivatives as novel arginine vasopressin V(2) receptor agonists” (Bioorg Med Chem, 2008).
